# MITF act = increases MITF-driven TRPM1 promoter luciferase signal | SK-MEL-5 TRPM1-promoter luciferase, 24 h; % of positive control, neutral wells = 0 | activation, % at 12.5 µM | hit rate 0.75% among 300,000;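 active = mean activation of at least 80% with every replicate also reaching 80%; inconclusive = mean reaches 80% but some replicate falls short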;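 also: 0% = neutral control wells and 100% = parthenolide positive control wells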
# Vif imaging = blocks HIV Vif function | HEK293T cells, Vif self-association by quenched fluorescence, imaging, 24 h | AID 602346 | hit rate 0.35% among 340,000 | inhibition, % at 7.49 µM; in the data active = inhibition above about 50%, passing the limit was not always enough; inconclusive = no clear call, values can overlap the other calls; inactive = below about 31%
# XiGFP reactiv = reactivates the inactive X chromosome in mouse fibroblasts; XiGFP mouse fibroblasts, % GFP-positive cells imaging, 3 d; cells co-treated with 5-aza-dC sensitizer; scaled so ellipticine positive control = 100%; activation, % at 7.58 µM; hit rate 0.055% among 360,000; AID 743238;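 active = mean normalized replicate activation at least 10% and every replicate at or above 10%; inconclusive = only one of the two criteria met; inactive = mean below 10% and not all replicates reach 10%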;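 also: 0% = median of on-plate neutral control wells and 100% = ellipticine 6 µM median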
#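 System: 68-5-11 XiGFP fibroblast line; Timing: 3 days compound exposure; Compound dosing: one concentration, pinned; Benchmarks: positive control ellipticine, 6 µM final; Buffer or medium: DMEM containing 5-aza-dC.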
# esBAF inh = SWI/SNF esBAF complex inhibition; hit rate 2% among 350,000; mouse ES cells, Bmi1-luciferase knock-in reporter, 24 h; 100% = twice the neutral-well signal; reporter increase, % at 12.5 µM; in the data active = activation above about 40%; inconclusive = no clear call, values can overlap the other calls;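 also: 0% = median of the plate's neutral control wells and 100% = double that signal; a rise in the Bmi1 reporter signal indicates esBAF inhibition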
# Wnt bcat act = activators of Wnt/beta-catenin signaling. Wnt/beta-catenin reporter cell assay, activator, plate reader. activation, % at 9.35 µM. hit rate 1.2% among 300,000. AID 743398; in the data active = activation above about 30%, passing the limit was not always enough; inconclusive = no clear call, values can overlap the other calls;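 also: 0% = neutral control wells and 100% = positive control wells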
# Active calls of the source: *; ? = inconclusive; · = not tested or not shown. Shown are actives, neighbours in structure and some others; about 2.6% of the full set was active somewhere.
SMILES,MITF act,Vif imaging,XiGFP reactiv,esBAF inh,Wnt bcat act
O=S(=O)(NC1CCc2ccccc21)c1ccccc1 (stereo not drawn),·,1.6,0.2,-4.2,-5.6
c1ccc(COc2ccc(-c3csnn3)cc2)cc1,93.9*,6.2,·,47.0*,·
COc1ccc2cc3cc(C(=O)N4CC(C)CC(C)C4)oc3nc2c1 (stereo not drawn),54.6,-1.5,·,57.6*,·
COC(=O)c1sc(NC(=O)COc2ccccc2)nc1C,56.5,15.7,·,-1.2,·
COc1ccc(CN(C)C[C@@H]2OCCCC[C@H](C)Oc3ccc(NC(=O)NC(C)C)cc3C(=O)N([C@H](C)CO)C[C@@H]2C)cc1,·,·,0.0,-3.0,·
N#CCSc1ccc2nc(-c3ccccc3)cn2n1,70.2,-5.6,0.0,51.4*,24.8
O=C(Nc1nnc(Cc2ccccc2)s1)Nc1ccccc1F,55.7,-2.9,0.0,52.8*,24.9
Cc1ccc(C(=O)NC(=S)Nc2ccc(N3CCN(C(=O)c4ccco4)CC3)cc2)cc1,-19.5,-5.8,-0.1,-11.4,-3.0
O=c1c2ccccc2oc2ccc(Oc3ccccc3)cc12,?,-12.0,0.4,31.0,53.7*
COc1ccc(CNC(=O)COC(=O)c2cc(S(=O)(=O)N3CCOCC3)ccc2O)cc1OC,0.1,50.9*,0.0,10.8,-3.1
COc1ccc(S(=O)(=O)N(C)C[C@@H]2Oc3ccc(NS(=O)(=O)c4c(C)noc4C)cc3C(=O)N([C@@H](C)CO)C[C@H]2C)cc1,·,·,0.2,-5.0,·
CC[n+]1c(/C=C/c2cc([N+](=O)[O-])ccc2O)ccc2ccccc21,·,15.3,0.1,42.9*,-1.9
COC(=O)c1ccc(CN2CCCC(CNC(=O)Cc3ccc(OC)cc3)C2)cc1 (stereo not drawn),·,-1.5,-0.1,-9.4,35.8*
COc1ccc(N=Cc2c(O)c3ccccc3n2C(C)=O)cc1,28.4,9.5,0.0,27.4,30.3*
CN1CCN(C(=O)C[C@@H]2CC[C@H]3[C@@H](COC[C@H](O)CN3Cc3ccc(Oc4ccccc4)cc3)O2)CC1,·,·,-0.2,-13.1,·
C[C@@H]1CN([C@H](C)CO)S(=O)(=O)c2ccc(C#CCN(C)C)cc2O[C@@H]1CN(C)S(C)(=O)=O,·,·,0.5,4.8,·
O=C(c1ccc2c(c1)OCO2)N(CC1CCCO1)C1(C(=O)NC2CCCC2)CCCCC1 (stereo not drawn),-8.8,69.5*,·,-6.0,0.4
Cc1noc(C)c1NC(=O)N(C)C[C@H]1OCCCC[C@@H](C)Oc2ccc(NS(=O)(=O)c3ccc(Cl)cc3)cc2C(=O)N([C@H](C)CO)C[C@@H]1C,·,·,-0.1,-5.2,·
CC(/C=N/NC(=O)c1ccccc1F)=C\c1ccccc1,99.3*,2.9,0.2,19.9,5.4
CC(C)Cc1ccc(/C=C/C(=O)N2CCOCC2)cc1,102.7*,7.5,0.0,51.5*,16.8
O=C(Cc1sc(Nc2ccccc2)nc1-c1ccccc1)NCc1ccccc1,22.2,98.0*,0.0,75.2*,7.5
O=C(COC(=O)c1ccccc1Br)NC1CCCC1,57.8,79.9*,0.2,49.6*,-6.3
CCS(=O)(=O)Nc1ccc2c(c1)C(=O)N(C)C[C@@H](OC)[C@@H](C)CN(Cc1nccs1)[C@@H](C)CO2,·,·,-0.1,1.1,·
CC(C)NC(=O)N(C)C[C@@H]1Oc2ccc(NC(=O)CCCCCC(=O)Nc3ccccc3N)cc2CC(=O)N([C@@H](C)CO)C[C@@H]1C,·,·,0.0,2.6,·
Cc1ccc(/C=N/Nc2nc(C(C)(C)C)cs2)o1,84.7*,-13.1,0.0,?,4.6
SMILES,MITF act,Vif imaging,XiGFP reactiv,esBAF inh,Wnt bcat act
Cc1csc2c(=O)sc(NC(=O)c3ccc(F)cc3Cl)nc12,·,-2.3,0.0,-10.8,5.9
CO[C@H]1CN(C)C(=O)c2ccc(NS(=O)(=O)c3ccccc3)cc2OC[C@@H](C)NC[C@@H]1C,·,·,0.7,0.8,·
CC(C)CC#Cc1ccc([C@H]2[C@@H](CO)N3C(=O)CN(C(=O)NC(C)C)C[C@@H]23)cc1,·,·,0.3,·,·
COc1ccc(CC(=O)NCC2CCCN(Cc3ccc(OC(F)(F)F)cc3)C2)cc1 (stereo not drawn),·,-5.9,0.1,-0.3,0.2
CNC[C@H]1OCCCC[C@@H](C)Oc2ccc(NC(=O)Nc3ccccc3)cc2C(=O)N([C@H](C)CO)C[C@@H]1C,·,·,0.3,2.5,·
CCNC(=O)C[C@@H]1CC[C@@H]2[C@H](COC[C@@H](O)CN2C(=O)Nc2ccc3c(c2)OCO3)O1,·,·,0.2,4.5,·
CCC(=O)Nc1ccc2c(c1)OC[C@@H](C)N(C(=O)COC)C[C@@H](C)[C@H](OC)CN(C)C2=O,·,·,0.0,-2.6,·
CC(=O)c1sc(NC(=O)c2cc(=O)c3ccccc3o2)nc1C,16.2,8.5,0.0,-9.2,7.3
Cc1nc2cc3nc(C)sc3cc2s1,?,0.9,·,49.6*,·
CCC(=O)N(C)C[C@@H]1Oc2ncc(-c3ccc(C(=O)N(C)C)cc3)cc2C(=O)N([C@H](C)CO)C[C@H]1C,·,·,-0.6,2.2,·
C[C@@H]1CCCCO[C@@H](CN(C)CC2CC2)[C@H](C)CN([C@@H](C)CO)C(=O)c2cc(NC(=O)Nc3ccc(F)cc3)ccc2O1,·,·,0.0,-3.0,·
CCOC(=O)c1cnc(SCC(=O)c2ccccc2)nc1N,96.8*,-4.4,·,16.1,·
Fc1ccc(-n2nnc(-c3ccccc3Br)n2)cc1,9.4,3.8,0.0,1.6,-0.9
CCN1CCC2(CC1)Oc1c(OC)cccc1C1CC(c3cccnc3)=NN12 (stereo not drawn),·,-4.9,0.0,·,36.3*
CO[C@H]1CN(C)C(=O)c2cccc(C#N)c2OC[C@H]2O[C@H](CC[C@@H]2OC)CCN(C)C(=O)[C@H]1C,·,·,0.0,1.4,·
COc1ccc(S(=O)(=O)N(C)C[C@@H]2Oc3ccc(NC(=O)CCCCCC(=O)Nc4ccccc4N)cc3C(=O)N([C@@H](C)CO)C[C@@H]2C)cc1,·,·,0.3,·,·
C[C@H]1CCCCO[C@H](CN(C)C)[C@@H](C)CN([C@@H](C)CO)C(=O)c2cc(NC(=O)c3ccccc3)ccc2O1,·,·,-0.9,-12.0,·
CC(=O)N(C)C[C@H]1Oc2cc(C#CC(C)(C)O)ccc2S(=O)(=O)N([C@H](C)CO)C[C@H]1C,·,·,-1.0,0.5,·
COc1ccc(C)cc1NC(=O)CCc1c(C)nn(-c2ccc(N3CCCCC3)nn2)c1C,37.9,1.1,0.0,61.2*,10.8
O=c1c2ccccc2nnn1-c1ccccc1,8.6,10.1,0.6,·,13.6
COc1ccc(CCC(=O)Nc2nnc(C)s2)cc1,·,2.6,0.4,·,63.3*
Cc1cccc2sc(NC(=O)c3ccc(Cl)s3)nc12,21.4,-19.8,0.0,?,-2.1
COC(=O)c1c(-c2ccc(OC)cc2)sc2ccc(N3CCOCC3)cc12,69.5,12.2,0.0,42.2*,11.1
CCCc1nc2ccc(NC(C)=O)cc2c(=O)n1Cc1ccc(Cl)cc1,82.0*,-3.0,0.0,·,15.6
Cc1ccc(C(=O)NC2=NCCS2)cc1,·,·,0.1,·,49.7*
c1ccc(C2Nc3ccccc3-c3nc4ccccc4n32)nc1 (stereo not drawn),21.1,-1.3,·,·,36.8*
Oc1ccc(Cl)cc1C=Nc1ccc2c3c(cccc13)CC2,-9.0,·,30.4*,·,-3.3
O=C(C1CCOCC1)N1C[C@H]2[C@@H](c3ccccc31)[C@@H](CO)N2C(=O)Cc1ccccc1,·,·,0.0,2.0,·
O=C(Nc1ccc(Cl)cc1)N[C@@H]1CC[C@H](CCn2cc(C3(O)CCCC3)nn2)O[C@@H]1CO,·,·,0.4,2.5,·
COCC(=O)n1nc(-c2ccccc2)nc1NCc1ccc(N(C)C)cc1,46.0,0.7,0.3,49.7*,10.1
